Test results taken from ChEMBL document CHEMBL4842338, “System-oriented optimization of multi-target 2,6-diaminopurine derivatives: Easily accessible broad-spectrum antivirals active against flaviviruses, influenza virus and SARS-CoV-2” (Eur J Med Chem, 2021).
Calls of active or inactive are those of the source. The calls are words filed in the database; no cut-off is given here.

Assays:
[1] = Selectivity index, ratio of CC50 for human Caco-2 cells infected with SARS-COV-2 to IC50 of SARS-COV 2 infected in human Caco-2 cells; type: toxicity, cell-based; details: read-out: Selectivity Index
[2] = Inhibition of full length ZIKV NS5-MTase domain using 7MeGpppAC4 as a substrate incubated for 30 mins by filter binding assay; set-up: species or system Zika virus
[3] = system: dengue virus type 2; assay: Antiviral activity against Dengue virus serotype 2 New Guinea C infected in pre-seeded Huh-7 cells assessed as inhibition of viral replication incubated for 72 hrs by immunodetection based direct yield reduction assay; type: functional, organism-based; details: huh-7
[4] = biological target: PIK3CA (Phosphatidylinositol 4,5-bisphosphate 3-kinase catalytic subunit alpha isoform) (Homo sapiens, UniProt P42336); assay: Inhibition of human full length PIK3CA assessed as residual activity at 5 uM using PI:PS (1:3) as a substrate incubated for 10 mins by scintillation counting analysis relative to control; details: full length PIK3CA enzyme, probe PI:PS (1:3), read-out: Activity
Sequence of PIK3CA (Phosphatidylinositol 4,5-bisphosphate 3-kinase catalytic subunit alpha isoform) (P42336 whole entry, canonical isoform): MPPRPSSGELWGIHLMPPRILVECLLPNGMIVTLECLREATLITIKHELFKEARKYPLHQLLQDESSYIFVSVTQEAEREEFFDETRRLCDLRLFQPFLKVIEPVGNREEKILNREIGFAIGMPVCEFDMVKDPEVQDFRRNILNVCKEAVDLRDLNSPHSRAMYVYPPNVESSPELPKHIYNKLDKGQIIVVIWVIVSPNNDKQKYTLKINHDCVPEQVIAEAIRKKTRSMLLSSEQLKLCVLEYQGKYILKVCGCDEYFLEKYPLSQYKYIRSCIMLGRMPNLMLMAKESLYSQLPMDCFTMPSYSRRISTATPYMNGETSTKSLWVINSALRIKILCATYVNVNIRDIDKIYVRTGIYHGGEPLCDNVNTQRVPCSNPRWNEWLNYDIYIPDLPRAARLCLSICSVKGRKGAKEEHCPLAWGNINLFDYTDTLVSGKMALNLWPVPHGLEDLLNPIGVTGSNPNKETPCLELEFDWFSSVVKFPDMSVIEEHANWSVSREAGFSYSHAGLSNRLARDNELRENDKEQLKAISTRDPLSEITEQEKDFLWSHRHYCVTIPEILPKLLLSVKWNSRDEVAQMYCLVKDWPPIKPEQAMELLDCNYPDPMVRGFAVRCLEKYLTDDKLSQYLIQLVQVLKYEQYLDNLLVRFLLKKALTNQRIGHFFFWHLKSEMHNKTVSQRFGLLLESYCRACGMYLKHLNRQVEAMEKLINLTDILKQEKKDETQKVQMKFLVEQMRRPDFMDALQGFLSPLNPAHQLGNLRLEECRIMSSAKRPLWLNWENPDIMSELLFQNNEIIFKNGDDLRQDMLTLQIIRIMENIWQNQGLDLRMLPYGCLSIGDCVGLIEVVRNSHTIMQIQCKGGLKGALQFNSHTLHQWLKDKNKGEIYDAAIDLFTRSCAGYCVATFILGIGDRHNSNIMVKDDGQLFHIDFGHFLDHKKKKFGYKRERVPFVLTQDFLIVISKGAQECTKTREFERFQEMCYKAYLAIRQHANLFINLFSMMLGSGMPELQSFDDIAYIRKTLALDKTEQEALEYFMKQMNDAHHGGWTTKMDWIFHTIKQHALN
Procedure, shortened: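 Radiometric kinase reaction with 10–50 ng enzyme and compound fixed at 5 μM, 10 μL at 30 °C for 10 min. Reactions spotted on filter and counted by scintillation. Residual activity is the mean ± SD of two independent experiments.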

[5] = system: Influenza A virus; assay: Antiviral activity against Influenza A virus (A/parrot/Ulster/73(H7N1)) infected in human A549 cells assessed as reduction in viral protein expression at 20 uM treated for 1 hr during viral adsorption followed by staining with anti-Flu antibody observed at 24 hrs post infection by In-cell western assay; type: functional, organism-based
[6] = system: A549; assay: Cytotoxicity against human A549 cells assessed as reduction in cell viability measured after 24 hrs by MTT assay; type: cell-based; details: a549, 24 h
[7] = system: Influenza A virus; assay: (§1) Antiviral activity against Influenza A Puerto Rico/8/34/H1N1 infected in human A549 cells assessed as inhibition of hemagglutinin expression at 20 uM pretreated for 2 hrs followed by infection of fresh cell monolayer of A549 cells with supernatant for 24 hrs by In-cell western assay; type: functional, organism-based; details: A/Puerto Rico/8/1934(H1N1)
Procedure, shortened: (§2)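 A549 cells infected with PR8 H1N1 and given 20 μM compound: 2 h before infection (PRE), 1 h during adsorption (DUR), or 24 h after adsorption (POST); supernatants used to infect fresh monolayers for 24 h; anti-HA in-cell western; RFU as % of untreated infected; 3 replicates from two experiments.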

[8] = system: Influenza A virus; assay: Antiviral activity against Influenza A Puerto Rico/8/34/H1N1 infected in MDCK cells assessed as inhibition of viral replication measured in supernatants of infected cells after 24 hrs by hemagglutination assay; type: functional, organism-based; details: A/Puerto Rico/8/1934(H1N1)
[9] = Selectivity index, ratio of CC50 for human Huh-7 cells to IC50 for Zika virus H/PF/2013 infected in pre-seeded Huh-7 cells assessed as inhibition of viral replication incubated for 72 hrs by immunodetection based secondary yield reduction assay; type: toxicity, cell-based; details: read-out: Selectivity Index
[10] = system: Influenza A virus; assay: Antiviral activity against Influenza A/California/04/2009H1N1 infected in human A549 cells assessed as reduction in viral protein expression at 20 uM pretreated for 2 hrs followed by staining with anti-Flu antibody observed at 24 hrs post infection by In-cell western assay; type: functional, organism-based
[11] = system: Influenza A virus; assay: as §1, with “treated” for “pretreated”, “1 hr during viral absorption” for “2 hrs”; type: functional; details: A/Puerto Rico/8/1934(H1N1); procedure, shortened: as §2
[12] = system: Influenza A virus; assay: Antiviral activity against Influenza A/California/04/2009H1N1 infected in human A549 cells assessed as reduction in viral protein expression at 20 uM treated for 24 hr post viral adsorption followed by staining with anti-Flu antibody observed at 24 hrs post infection by In-cell western assay; type: functional, organism-based
[13] = system: Influenza A virus; assay: Antiviral activity against Influenza A Puerto Rico/8/34/H1N1 infected in human A549 cells assessed as inhibition of hemagglutinin expression at 20 uM treated immediately after infection for 2 to 6 hrs followed by maintaining cells in fresh medium without compound for 24 hrs followed by infecting monolayer MDCK cells with supernatant for 24 hrs by time-of-addition assay; type: functional, organism-based; details: A/Puerto Rico/8/1934(H1N1), time 2-6 hrs
Procedure, shortened: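 A549 cells infected with PR8 H1N1 received 20 μM compound immediately after adsorption for 2, 4 or 6 h, then fresh medium to 24 h; supernatants infected fresh MDCK for 24 h; anti-HA in-cell western; RFU % vs untreated infected; 4 replicates from two experiments.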

[14] = Selectivity index, ratio of CC50 for MDCK cells to IC50 for Influenza A Puerto Rico/8/34/H1N1 infected in MDCK cells; type: toxicity, cell-based; details: dog, read-out: Selectivity Index
Procedure, shortened: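 MDCK or A549 cells (2.5 × 10⁵/well) infected with A/Puerto Rico/8/34 H1N1 for 1 h at 37 °C, then washed. Compound (0.5–20 μM) added in 2% FBS medium for 24 h, with DMSO final ≤0.2%. Virus in supernatants read by hemagglutination. CC₅₀ by MTT (2 × 10⁴ cells/well, same concentrations, 24 h, absorbance 570 nm). SI = CC₅₀/IC₅₀.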

[15] = system: Zika virus; assay: Antiviral activity against Zika virus H/PF/2013 infected in pre-seeded Huh-7 cells assessed as inhibition of viral replication incubated for 72 hrs by immunodetection based plaque reduction assay; type: functional, organism-based; details: H/PF/2013, Huh-7, 72 h
[16] = system: Huh-7; assay: Effect on formation of DENV replication complex in human Huh-7 cells assessed as reduction in expression of NS3 at 50 uM measured after 8 to 24 hrs by DAPI staining based confocal microscopy analysis; type: functional, cell-based; details: time 8-24 hrs
Procedure, shortened: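 Huh-7 cells (1 × 10⁴) on coverslips infected with DENV-2 (MOI 0.05), treated (100 or 50 μM as listed), fixed in 4% paraformaldehyde at 8, 12, 16, 24 h; anti-NS3/anti-NS5 with Alexa 488/568 secondaries, DAPI; confocal, 5 random fields at 40×; % positive cells; 2-way ANOVA with Dunnett.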

[17] = biological target: CDK9/cyclin T1 (Homo sapiens, UniProt P50750); assay: Inhibition of human full length CDK9/ His-tagged cT1 assessed as residual activity at 5 uM using CDKtide as a substrate in the presence of BSA incubated for 10 mins by scintillation counting analysis relative to control; type: protein-complex assay; details: full length CDK9/His-tagged cyclin T1 complex, probe CDKtide, read-out: Activity
Sequence of CDK9/cyclin T1 (O60563 whole entry): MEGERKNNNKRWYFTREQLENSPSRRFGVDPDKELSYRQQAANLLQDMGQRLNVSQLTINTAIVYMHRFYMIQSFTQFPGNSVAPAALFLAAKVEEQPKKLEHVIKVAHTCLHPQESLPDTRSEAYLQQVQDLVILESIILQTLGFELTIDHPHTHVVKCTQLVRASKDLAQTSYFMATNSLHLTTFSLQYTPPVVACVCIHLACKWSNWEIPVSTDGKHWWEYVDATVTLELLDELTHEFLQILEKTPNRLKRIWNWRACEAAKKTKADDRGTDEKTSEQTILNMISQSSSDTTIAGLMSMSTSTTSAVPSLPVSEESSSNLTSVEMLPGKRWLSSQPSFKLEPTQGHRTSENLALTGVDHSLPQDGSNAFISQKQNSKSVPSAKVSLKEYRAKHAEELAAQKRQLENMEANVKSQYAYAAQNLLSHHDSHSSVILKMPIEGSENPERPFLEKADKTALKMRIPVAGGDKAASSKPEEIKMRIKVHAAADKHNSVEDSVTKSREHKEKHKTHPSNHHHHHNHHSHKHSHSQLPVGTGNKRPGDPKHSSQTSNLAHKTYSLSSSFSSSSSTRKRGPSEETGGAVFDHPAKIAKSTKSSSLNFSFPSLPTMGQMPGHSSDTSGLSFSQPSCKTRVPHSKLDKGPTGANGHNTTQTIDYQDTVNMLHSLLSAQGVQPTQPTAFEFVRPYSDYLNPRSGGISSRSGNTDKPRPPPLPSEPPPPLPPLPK
Sequence of CDK9/cyclin T1 (P50750 whole entry): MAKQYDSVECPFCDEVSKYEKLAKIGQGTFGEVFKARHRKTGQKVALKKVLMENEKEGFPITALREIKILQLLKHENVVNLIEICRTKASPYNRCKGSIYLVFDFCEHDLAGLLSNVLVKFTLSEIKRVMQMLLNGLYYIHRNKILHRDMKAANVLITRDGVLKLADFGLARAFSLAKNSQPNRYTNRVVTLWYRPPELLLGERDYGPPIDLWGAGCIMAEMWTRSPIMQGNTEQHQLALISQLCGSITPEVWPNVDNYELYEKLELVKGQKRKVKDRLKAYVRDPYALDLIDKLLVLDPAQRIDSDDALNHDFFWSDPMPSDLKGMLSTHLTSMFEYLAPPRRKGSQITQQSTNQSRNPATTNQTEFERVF
Procedure, shortened: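 Compounds at fixed 5 μM; 10–50 ng kinase, substrate and NP-40/BSA per supplementary table, 10 μL at 30 °C for 10 min in low-binding tubes. Reactions spotted on filter, dried, scintillation counted. Mean ± SD of two independent experiments.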

[18] = Cytotoxicity against African green monkey Vero E6 cells infected with SARS-COV-2 by celltiter-glo luminescent cell viability assay; type: cell-based, Vero C1008; details: chlorocebus sabaeus, Vero E6 cells infected with SARS-COV-2
Procedure, shortened: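 Compound-exposed cells assessed by CellTiter-Glo luminescence versus DMSO control; CC50 from dose-response.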

[19] = Selectivity index, ratio of CC50 for African green monkey Vero E6 cells infected with SARS-COV-2 to IC50 for SARS-COV 2 infected in monkey Vero E6 cells; type: toxicity, cell-based, Vero C1008; details: read-out: Selectivity Index
[20] = system: SARS-CoV-2; assay: Antiviral activity against SARS-COV 2 infected in human Caco-2 cells assessed as inhibition of viral replication at MOI of 0.01 and incubated after 2 hrs post infection for 48 hrs by immunodetection assay; type: functional, organism-based; details: Severe acute respiratory syndrome coronavirus 2, Caco-2
[21] = Selectivity index, ratio of CC50 for human Huh-7 cells to IC50 for Dengue virus serotype 2 New Guinea C infected in pre-seeded Huh-7 cells assessed as inhibition of viral replication incubated for 72 hrs by immunodetection based secondary yield reduction assay; type: toxicity, cell-based; details: read-out: Selectivity Index

For `FC(F)(F)c1cccc(Nc2nc(NCCOc3ccccc3)nc3[nH]cnc23)c1`, the selectivity ratio [1] was 14, the IC50 [2] was “Not Active” and the IC50 [3] was “Not Active”. For the same compound, the activity at 10 min, 5 µM [4] was 66%, the Activity [5] was “Active” and the CC50 [6] was 106 µM. For the same compound, the inhibition [7] was “inactive”, the IC50 [8] was 5.3 µM and the selectivity ratio at 72 h [9] was 182. For the same compound, the Activity [10] was “Active”, the inhibition at 20 µM [11] was 50% and the Activity [12] was “Active”. The Activity [13] was “Active”, the selectivity ratio [14] was 14.5 and the IC50 [15] was 0.5 µM. The Activity [16] was “Active”, the activity at 10 min, 5 µM [17] was > 98% and the CC50 [18] was 200 µM. The selectivity ratio [19] was 4, the IC50 [20] was 5.9 µM and the selectivity ratio at 72 h [21] was 77.
